Reference: ChEMBL document CHEMBL3244350, “Antitumor and antiinflammatory agents: N-benzoyl-protected cyanomethyl esters of amino acids” (J Med Chem, 1979)
Active and inactive are the calls of the source. The rule behind the calls is not given here.

Tests used:
[1] = test system: Mus musculus; experiment: Antitumor activity against mouse P388 cells allografted in DBA/2 mouse assessed as tumor growth inhibition at 20 mg/kg, ip qd for 2 weeks (reference value: 100%); type: functional; settings: route intraperitoneal
In short: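 DBA/2 male mice (20 g) implanted with 10^6 P-388 cells on day 0, then dosed ip at 20 mg/kg/day for 2 weeks. T/C computed by the NIH protocol; T/C ≥120 counted as significant. 5-Fluorouracil served as internal standard.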

[2] = test system: Mus musculus; experiment: Antitumor activity against mouse P388 cells allografted in DBA/2 mouse assessed as host survival on day 7 at 20 mg/kg, ip qd for 2 weeks; type: functional; settings: route intraperitoneal
In short: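 P388 leukemia in male DBA/2 mice (20 g): 10⁶ cells implanted on day 0. Compounds were given ip at 20 (mg/kg)/day for 2 weeks. Survival was expressed as T/C by the NIH protocol; T/C > 120 counted as significant. 5-Fluorouracil was the internal standard.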

[3] = test system: Mus musculus; experiment: Antitumor activity against mouse EAC allografted in CF1 mouse assessed as host survival on day 7 at 20 mg/kg, ip qd for 7 days; type: functional, organism-based; design: dose 20 mg/kg
[4] = test system: Mus musculus; experiment: Antitumor activity against mouse EAC allografted in CF1 mouse assessed as ascrit fluid volume at 20 mg/kg, ip qd for 7 days (reference value: 6.63 +/- 1.24 mL); type: functional; settings: route intraperitoneal
[5] = test system: Mus musculus; experiment: Antitumor activity against mouse EAC allografted in CF1 mouse assessed as tumor growth inhibition at 20 mg/kg, ip qd for 7 days (reference value: 0%); type: functional; settings: 168 h, route intraperitoneal
[6] = test system: Mus musculus; experiment: Antiinflammatory activity in CF1 mouse assessed as increase in foot weight at 20 mg/kg, ip administered 3 hrs and 30 mins prior to carrageenan-challenge measured after 3 hrs (reference value: 97 +/- 10 mg); type: functional; settings: route intraperitoneal
[7] = organism: Mus musculus; experiment: Toxicity in CF1 mouse; type: organism-based; settings: in vivo
[8] = test system: Mus musculus; experiment: Antiinflammatory activity in CF1 mouse assessed as inhibition of carrageenan-induced paw edema at 20 mg/kg, ip administered 3 hrs and 30 mins prior to carrageenan-challenge measured after 3 hrs (reference value: 0%); type: functional; settings: route intraperitoneal
[9] = test system: Mus musculus; experiment: Immunosuppressive activity in mouse splenic lymphocytes isolated from 25 mg/kg, ip on days 2,3 and 4 treated CF1 mouse assessed as reduction in sheep red blood cell antigen-induced plaque-forming response (reference value: 100%); design: scale not given: the % may be the effect or the level left; settings: route intraperitoneal
[10] = test system: Mus musculus; experiment: Immunosuppressive activity in mouse splenic lymphocytes isolated from 0.1 mg, ip on days 2,3 and 4 treated CF1 mouse assessed as reduction in sheep red blood cell antigen-induced plaque-forming response (reference value: 100%); design: scale not given: the % may be the effect or the level left
[11] = Acute toxicity in CF1 mouse; type: organism-based; settings: in vivo
[12] = test system: Mus musculus; experiment: Analgesic activity in CF1 mouse assessed as inhibition of acetic acid-induced pain measured for 10 mins at 2.5 mg/kg,ip administration 5 mins prior to test by […]; type: functional, organism-based; design: dose 2.5 mg/kg
[13] = test system: Mus musculus; experiment: Analgesic activity in CF1 mouse assessed as inhibition of acetic acid-induced pain measured for 10 mins at 5 mg/kg,ip administration 5 mins prior to test by […]; type: functional, organism-based; design: dose 5 mg/kg
[14] = test system: Rattus norvegicus; experiment: Antipyretic activity in Sprague-Dawley rat assessed as decrease in yeast/mycobacterium butyricum-induced increase temperature at 5 mg/kg, ip; type: functional, organism-based; design: dose 5 mg/kg
[15] = test system: Rattus norvegicus; experiment: Antipyretic activity in Sprague-Dawley rat assessed as decrease in yeast/mycobacterium butyricum-induced increase temperature at 2.5 mg/kg, ip; type: functional, organism-based; design: dose 2.5 mg/kg
[16] = test system: Mus musculus; experiment: Analgesic activity in CF1 mouse assessed as inhibition of acetic acid-induced writhing reflex measured for 10 mins at 20 mg/kg,ip administration 5 mins prior to test by […]; type: functional, organism-based; design: dose 20 mg/kg
[17] = test system: Mus musculus; experiment: Antiinflammatory activity in CF1 mouse assessed as increase in foot weight at 10 mg/kg, ip administered 3 hrs and 30 mins prior to carrageenan-challenge measured after 3 hrs (reference value: 97 +/- 10 mg); type: functional; settings: route intraperitoneal
[18] = test system: Mus musculus; experiment: Antiinflammatory activity in CF1 mouse assessed as inhibition of carrageenan-induced paw edema at 10 mg/kg, ip administered 3 hrs and 30 mins prior to carrageenan-challenge measured after 3 hrs (reference value: 0%); type: functional; settings: route intraperitoneal

Compound | T/C [1] | Survival [2] [days] | Activity [3] | Activity [4] [mL] | inhibition in vivo at 20 mg/kg [5] [%] | Activity [6] [mg] | Activity [7] | inhibition in vivo at 20 mg/kg [8] [%] | Activity [9] [%] | Activity [10] [%] | LD50 [11] [µmol/kg] | Activity [12] | Activity [13] | Activity [14] | Activity [15] | inhibition [16] | Activity [17] [mg] | inhibition in vivo at 10 mg/kg [18] [%]
O=c1[nH]cc(F)c(=O)[nH]1 [FLUOROURACIL] | 186 | 18 |  |  |  |  |  |  |  |  |  |  |  |  |  |  |  | 
Sc1ncnc2nc[nH]c12 [MERCAPTOPURINE ANHYDROUS] |  |  | Active | 0.7 | 99.6 |  |  |  |  |  |  |  |  |  |  |  |  | 
N#CCOC(=O)CCCCCNC(=O)c1ccccc1 |  | 10.3 | Active | 2.73 | 45.2 | 65 | Non-toxic | 40 |  |  |  |  |  |  |  |  |  | 
N[C@@H](Cc1ccc(N(CCCl)CCCl)cc1)C(=O)O [MELPHALAN] |  |  |  |  |  |  |  |  | 100 | 51 |  |  |  |  |  |  |  | 
Cc1ccc(S(=O)(=O)N[C@@H](Cc2ccccc2)C(=O)CCl)cc1 [TPCK] |  |  |  | 0.01 | 100 | 31 |  | 56 |  |  | 210 |  |  |  |  |  |  | 
N#CCOC(=O)CNC(=O)OCc1ccccc1 |  |  | Active | 2.2 | 29 | 48 | Non-toxic | 45 | 58 |  |  |  |  |  |  |  |  | 
CC(C)C(NC(=O)c1ccccc1)C(=O)OCC#N (configuration not stated) | 109 | 10.5 |  | 0.07 | 99.9 | 82 | Non-toxic | 24 |  |  |  |  |  |  |  |  |  | 
CC(NC(=O)c1ccccc1)C(=O)OCC#N (configuration not stated) | 100 | 9.7 | Active | 2.91 | 43.3 | 87 | Non-toxic | 25 |  |  |  |  |  |  |  |  |  | 
N#CCOC(=O)[C@@H]1CCCN1C(=O)c1ccccc1 | 93 | 9 |  | 2.93 | 59.3 | 67 | Non-toxic | 39 |  |  |  |  |  |  |  |  |  | 
N#CCOC(=O)CCCNC(=O)c1ccccc1 | 104 | 10 |  | 2.78 | 43.1 | 68 | Non-toxic | 37 |  |  |  |  |  |  |  |  |  | 
N#CCOC(=O)[C@H](Cc1ccccc1)NC(=O)c1ccccc1 |  |  |  | 1.8 | 47 | 43 | Non-toxic | 51 |  |  |  |  |  |  |  |  |  | 
N#CCOC(=O)CCCCCNC(=O)OCc1ccccc1 |  |  | Active | 1 | 54 | 63 | Non-toxic | 28 |  |  |  |  |  |  |  |  |  | 
N#CCOC(=O)[C@H](Cc1ccccc1)NC(=O)[C@H](Cc1ccccc1)NC(=O)OCc1ccccc1 |  |  |  | 2.1 | 43 | 61 | Non-toxic | 30 |  |  |  |  |  |  |  |  |  | 
N#CCOC(=O)CCNC(=O)c1ccccc1 |  |  |  | 4.96 | 11.6 | 75 | Non-toxic | 31 |  |  |  |  |  |  |  |  |  | 
CC(=O)N[C@@H](Cc1ccccc1)C(=O)OCC#N |  |  | Active | 3.9 | 16 | 49 | Non-toxic | 44 |  |  |  |  |  |  |  |  |  | 
C[C@H](NC(=O)c1ccccc1)C(=O)OCC#N | 101 | 9.8 | Active | 0.1 | 98.2 | 56 | Non-toxic | 49 |  |  |  |  |  |  |  |  |  | 
N#CCOC(=O)[C@H](Cc1ccccc1)NC(=O)OCc1ccccc1 | 68 | 6.6 | Active | 0.2 | 99.9 | 39 | Non-toxic | 55 | 86 |  |  | inactive | inactive | inactive | inactive | Active |  | 
Cc1ccc(S(=O)(=O)N[C@@H](Cc2ccccc2)C(=O)OCC#N)cc1 | 94 | 9.1 |  | 0.4 | 97 | 69 | Non-toxic | 21 |  |  |  |  |  |  |  |  |  | 
COc1ccc2c(c1)c(CC(=O)O)c(C)n2C(=O)c1ccc(Cl)cc1 [INDOMETHACIN] | 100 | 9.66 |  |  |  | 97 |  | 0 |  |  |  |  |  |  |  |  | 23 | 74
N#CCOC(=O)C(Cc1ccccc1)NC(=O)OCc1ccccc1 (configuration not stated) |  |  | Active | 0.4 | 86 | 54 | Non-toxic | 38 |  |  |  |  |  |  |  |  |  | 
CCC(C)C(NC(=O)c1ccccc1)C(=O)OCC#N (configuration not stated) | 122 | 11.8 |  | 2.97 | 46.6 | 89 | Non-toxic | 18 |  |  |  |  |  |  |  |  |  | 
N#CCOC(=O)CNC(=O)c1ccccc1 | 109 | 10.5 | Active | 2.85 | 40.2 | 55 | Non-toxic | 50 |  |  |  |  |  |  |  |  |  | 
N#CCOC(=O)[C@H](Cc1ccc(O)cc1)NC(=O)c1ccccc1 | 113 | 11.3 |  | 1.98 | 42.3 | 75 | Non-toxic | 41 |  |  |  |  |  |  |  |  |  | 
CC(C)C[C@H](NC(=O)c1ccccc1)C(=O)OCC#N | 117 | 11.3 |  | 0.8 | 87.2 | 77 | Non-toxic | 29 |  |  |  |  |  |  |  |  |  | 
